According to ChEMBL document CHEMBL5316289, “Structure-Based Rational Design of Small α-Helical Peptides with Broad-Spectrum Activity against Multidrug-Resistant Pathogens” (J Med Chem, 2023):
Active and inactive are the calls of the source. The rule behind the calls is not given here.

Tests used:
Escherichia coli [1] = assay: Antibacterial activity against Escherichia coli ATCC 25922 assessed as fold increase in MIC incubated for 24 hrs in presence of Na+ ions by CLSI based broth microdilution method; assay type: functional
Procedure, shortened: (§1)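 E. coli MICs by CLSI broth microdilution in cation-adjusted Mueller Hinton broth. […] Inoculum was 10^6 CFU/mL with 2-fold serial peptide dilutions, incubated 24 h at 37 °C. MIC is the lowest concentration inhibiting growth. Three independent assays, each in triplicate.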

Staphylococcus aureus [2] = assay: Antibacterial activity against methicillin resistant Staphylococcus aureus ATCC BAA 1556 assessed as fold increase in MIC incubated for 24 hrs in presence of K+ ions by CLSI based broth microdilution method; assay type: functional
Procedure, shortened: (§2)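 CLSI broth microdilution. Overnight cultures diluted in cation-adjusted Mueller Hinton broth to 10^6 CFU/mL, mixed 1:1 with 2-fold serial peptide dilutions, 24 h at 37 °C. […] MIC is the lowest concentration inhibiting growth. Three independent assays in triplicate.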

Staphylococcus aureus [3] = assay: Antibacterial activity against methicillin resistant Staphylococcus aureus ATCC BAA 1556 assessed as fold increase in MIC incubated for 24 hrs in presence of Ca2+ ions by CLSI based broth microdilution method; assay type: functional; procedure, shortened: as §2
Escherichia coli [4] = assay: Antibacterial activity against Escherichia coli ATCC 25922 assessed as fold increase in MIC incubated for 24 hrs in presence of K+ ions by CLSI based broth microdilution method; assay type: functional; procedure, shortened: as §1
Escherichia coli [5] = assay: Antibacterial activity against Escherichia coli ATCC 25922 assessed as fold increase in MIC incubated for 24 hrs in presence of Mg2+ ions by CLSI based broth microdilution method; assay type: functional; procedure, shortened: as §1
Staphylococcus aureus [6] = assay: Bactericidal activity against methicillin resistant Staphylococcus aureus ATCC BAA 1556 assessed as inhibition of bacterial growth at MIC incubated for 4 hrs by Time kill assay; assay type: functional
Procedure, shortened: (§3)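 Aliquots taken every 30 min for 4 h and plated on agar for viable colony counts. Two independent experiments in triplicate.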

MRC5 [7] = assay: Antiproliferative activity human MRC5 cells assessed as reduction in cell viability at 50 ug/ml incubated for 24 hrs by MTS assay; assay type: functional; conditions: dose 50 µg/ml
Procedure, shortened: (§4)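 Cells seeded at 10,000 per well 24 h before treatment. Media: MRC-5 and HEK293 in DMEM with 10% FBS; HepaRG in William's E with GlutaMAX; HEKa in Dermal Cell Basal medium plus keratinocyte growth kit. Peptide at 10–250 μg/mL in triplicate for 24 h, 37 °C, 5% CO2. MTS added for 2 h, then A490 read. Survival is blank-corrected OD as % of untreated control.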

HEK293 [8] = assay: Antiproliferative activity human HEK293 cells assessed as reduction in cell viability at 50 ug/ml incubated for 24 hrs by MTS assay; assay type: functional; conditions: dose 50 µg/ml; procedure, shortened: as §4
HepaRG = assay: Antiproliferative activity human HepaRG cells assessed as reduction in cell viability at 50 ug/ml incubated for 24 hrs by MTS assay; assay type: functional; conditions: dose 50 µg/ml; procedure, shortened: as §4
[9] = Antiproliferative activity human HEKa cells assessed as reduction in cell viability at 50 ug/ml incubated for 24 hrs by MTS assay; assay type: functional; conditions: dose 50 µg/ml; procedure, shortened: as §4
MRC5 [10] = assay: Antiproliferative activity human MRC5 cells assessed as reduction in cell viability at 250 ug/ml incubated for 24 hrs by MTS assay; assay type: functional; conditions: dose 250 µg/ml; procedure, shortened: as §4
HEK293 [11] = assay: Antiproliferative activity human HEK293 cells assessed as reduction in cell viability at 250 ug/ml incubated for 24 hrs by MTS assay; assay type: functional; conditions: dose 250 µg/ml; procedure, shortened: as §4
Staphylococcus aureus [12] = assay: Bactericidal activity against methicillin resistant Staphylococcus aureus ATCC BAA 1556 assessed as inhibition of bacterial growth at MIC to 4 times of MIC by Time kill assay; assay type: functional, organism-based; conditions: time 4.0 hrs, TDE = time-dependent effect; procedure, shortened: as §3
Staphylococcus aureus [13] = assay: Bactericidal activity against methicillin resistant Staphylococcus aureus ATCC BAA 1556 assessed as inhibition of bacterial growth at 4 times of MIC incubated for 4 hrs by Time kill assay; assay type: functional; procedure, shortened: as §3
Cell membrane [14] = assay: Induction of membrane disruption in bacterial inner membrane mimic DOPC/DOPG (7:3) large unilamellar vesicles assessed as induction of dye leakage measured upto 100 mins by calcein dye based analysis; assay type: subcellular; conditions: dose 5-50 µg/ml
Procedure, shortened: (§5)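 LUVs loaded with calcein: DOPC/DOPG 7:3 w/w (bacterial mimic) or DOPC/cholesterol 10:1 w/w (mammalian mimic). Mixed 1:1 by volume with peptide at 5, 10, 20, 30 or 50 μg/mL. Fluorescence (ex 490/em 520 nm) read every 10 min for 100 min. Leakage expressed relative to 10% Triton X-100 lysis (100%), after subtracting liposome background. Triplicate.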

Cell membrane [15] = assay: Induction of membrane disruption in bacterial inner membrane mimic DOPC/DOPG (7:3) large unilamellar vesicles assessed as induction of dye leakage at 5 ug/ml measured after 100 mins by calcein dye based analysis; assay type: subcellular; conditions: dose 5.0 µg/ml; procedure, shortened: as §5
Cell membrane [16] = assay: Induction of membrane disruption in bacterial inner membrane mimic DOPC/DOPG (7:3) large unilamellar vesicles assessed as induction of dye leakage at 50 ug/ml measured after 100 mins by calcein dye based analysis; assay type: subcellular; conditions: dose 50.0 µg/ml; procedure, shortened: as §5
Cell membrane [17] = assay: Disruption of cell membrane in Escherichia coli ATCC BAA-2452 assessed as cell membrane perturbation measured after 1 hrs by PI and DAPI double staining based fluorescence microscopic analysis; assay type: subcellular
Procedure, shortened: (§6)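 Mid-log E. coli ATCC BAA-2452 was washed three times in PBS (10 mM, pH 7.3). Cells at 10^7 CFU/mL were exposed to agent at MIC or 4× MIC for 1 h, then pelleted at 3000g and washed. Staining was PI for 15 min, then DAPI for 15 min, both at 37 °C in the dark. Untreated cells were processed alike. Imaged by fluorescence microscopy with 60× oil objective.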

Cell membrane [18] = assay: Disruption of cell membrane in Escherichia coli ATCC BAA-2452 assessed as cell membrane perturbation at 4 times of MIC measured after 1 hrs by PI and DAPI double staining based fluorescence microscopic analysis; procedure, shortened: as §6
Cell membrane [19] = assay: Disruption of cell membrane in methicillin resistant Staphylococcus aureus ATCC BAA 1556 assessed as increase in PI fluorescence intensity measured after 1 hrs by PI staining based flow cytometric analysis; assay type: subcellular
Procedure, shortened: (§7)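 Mid-log cells grown in Mueller Hinton broth, washed in 10 mM Tris pH 7.4, 10^7 CFU/mL, treated at MIC and 4× MIC for 1 h. Pelleted, washed, PI-stained for 15 min at 37 °C in the dark, then counted by flow cytometry for % PI-positive cells. PBS-treated cells as negative control, 10% Triton X-100 as positive control. Run in triplicate; two-tailed unpaired t-test.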

Cell membrane [20] = assay: Disruption of cell membrane in Escherichia coli ATCC BAA-2452 assessed as increase in PI fluorescence intensity measured after 1 hrs by PI staining based flow cytometric analysis
Procedure, shortened: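 Mid-log E. coli ATCC BAA-2452 grown in Mueller Hinton broth, washed thrice and resuspended at 10^7 CFU/mL in 10 mM Tris pH 7.4. […] Controls: PBS (negative) and 10% Triton X-100 (positive). Triplicate; two-tailed unpaired t-test.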

Cell membrane [21] = assay: Disruption of cell membrane in methicillin resistant Staphylococcus aureus ATCC BAA 1556 assessed as increase in PI fluorescence intensity at 4 times of MIC measured after 1 hrs by PI staining based flow cytometric analysis; procedure, shortened: as §7

H-KWLKKWLKWWKK-NH2
fold change (FC) (Escherichia coli [1]): 2 | fold change (FC) (Staphylococcus aureus [2]): 2 | fold change (FC) (Staphylococcus aureus [3]): 2 | fold change (FC) (Escherichia coli [4]): 2 | fold change (FC) (Escherichia coli [5]): 2 | inhibition (INH) (Staphylococcus aureus [6]): 75% | Activity (MRC5 [7]): >75% | Activity (HEK293 [8]): >75% | Activity (HepaRG): >75% | Activity [9]: >75% | Activity (MRC5 [10]): >60% | Activity (HEK293 [11]): >60% | inhibition (Staphylococcus aureus [12]): Tde | inhibition (INH) (Staphylococcus aureus [13]): 100% | Activity (Cell membrane [14]): Dose-Dependent Effect | Activity (Cell membrane [15]): 30% | Activity (Cell membrane [16]): 80% | Activity (Cell membrane [17]): Dose-Dependent Effect | Activity (Cell membrane [18]): Active | Activity (Cell membrane [19]): Dose-Dependent Effect | Activity (Cell membrane [20]): Dose-Dependent Effect | Activity (Cell membrane [21]): 75%

H-RWLRRWLRWWRR-NH2
fold change (FC) (Escherichia coli [1]): 2 | fold change (FC) (Staphylococcus aureus [2]): 2 | fold change (FC) (Staphylococcus aureus [3]): 2 | fold change (FC) (Escherichia coli [4]): 2 | fold change (FC) (Escherichia coli [5]): 2 | inhibition (INH) (Staphylococcus aureus [6]): 75% | Activity (MRC5 [7]): <60% | Activity (HEK293 [8]): <60% | Activity (HepaRG): <60% | Activity [9]: <60% | Activity (MRC5 [10]): <30% | Activity (HEK293 [11]): <30% | inhibition (Staphylococcus aureus [12]): Tde | inhibition (INH) (Staphylococcus aureus [13]): 100% | Activity (Cell membrane [14]): Dose-Dependent Effect | Activity (Cell membrane [15]): 30% | Activity (Cell membrane [16]): 80% | Activity (Cell membrane [17]): Dose-Dependent Effect | Activity (Cell membrane [18]): Active | Activity (Cell membrane [19]): Dose-Dependent Effect | Activity (Cell membrane [20]): Dose-Dependent Effect | Activity (Cell membrane [21]): 75%
